Assays:
L1210 [1] = assay: Compound was tested for percent increase in life span against L1210 lymphoid leukemia; format: functional, Mus musculus
P388 = assay: Compound was tested for mean survival time of treated mice in days / mean survival time of control mice x 100 against P388 lymphoid leukemia cells; Inactive; format: functional, Mus musculus
L1210 [2] = assay: Compound was tested for the concentration required to inhibit the growth rate of the control L1210 cells by 50%; Value ranges from 2.60-4.71; format: functional; conditions: Mus musculus, read-out: ID50 (the source's name)
L1210 [3] = assay: Compound was tested for its inhibitory activity against L1210 lymphoid leukemia; format: functional, cell-based; conditions: Mus musculus
L1210 [4] = assay: Compound was tested for mean survival time of treated mice in days / mean survival time of control mice x 100 against L1210 lymphoid leukemia cells; format: functional, Mus musculus
How it was run: (§1)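 CD2F1 mice in groups of six received 1 × 10⁵ L1210 lymphoid leukemia cells ip. Dosing was ip, once a day for 5 days, starting 24 h after tumor inoculation, under standard NCI protocol. %T/C = (mean survival time of treated mice in days / mean survival time of controls) × 100. Toxic deaths were excluded from the %T/C calculation.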

L1210 [5] = assay: Antitumor activity against L1210 lymphoid leukemia in CD2F1 mice at 200 mg/injection and measured as mean weight change (days 5 minus 1) of treated mice minus mean weight change of control mice before second treatment was reported; format: functional, Mus musculus
How it was run: (§2)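 CD2F1 mice, in groups of six, were inoculated ip with 1 × 10⁵ L1210 lymphoid leukemia cells. Dosing was ip once daily for 5 days, starting 24 h after inoculation. Toxicity was scored as the mean weight change of treated mice (day 5 minus day 1) minus the mean weight change of control mice.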

L1210 [6] = assay: Antitumor activity against L1210 lymphoid leukemia in CD2F1 mice at a dose of 100 mg/injection and difference between estimated tumor burdens before second treatment; format: functional, Mus musculus
How it was run: (§3)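 CD2F1 mice, in groups of six, received 1 × 10⁵ L1210 cells ip and were dosed ip once daily for 5 days from 24 h after inoculation. Net cell kill is the estimated change in tumor burden from before the first dose to just after the last. It is calculated as (T − C − Rx)/3.32Td, using the tumor doubling time observed in that test and survival after the last treatment.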

L1210 [7] = assay: Antitumor activity against L1210 lymphoid leukemia in CD2F1 mice at a dose of 50 mg/injection measured as difference between estimated tumor burdens before second treatment; format: functional, Mus musculus; how it was run: as §3
L1210 [8] = assay: Antitumor activity against L1210 lymphoid leukemia in CD2F1 mice at 50 mg/injection and measured as mean weight change (days 5 minus 1) of treated mice minus mean weight change of control mice before second treatment was reported; format: functional, Mus musculus; how it was run: as §2
L1210 [9] = assay: Antitumor activity against L1210 lymphoid leukemia in CD2F1 mice at 25 mg/injection and measured as mean weight change (days 5 minus 1) of treated mice minus mean weight change of control mice before second treatment was reported; format: functional, Mus musculus; how it was run: as §2
L1210 [10] = assay: Antitumor activity against L1210 lymphoid leukemia in CD2F1 mice at 200 mg/injection and measured as mean survival time of treated mice in days/mean survival time of control mice x 100 before first treatment was reported; format: functional, Mus musculus; how it was run: as §1
L1210 [11] = assay: Antitumor activity against L1210 lymphoid leukemia in CD2F1 mice at a dose of […] measured as difference between estimated tumor burdens before second treatment; format: functional, Mus musculus
L1210 [12] = assay: Antitumor activity against L1210 lymphoid leukemia in CD2F1 mice at a dose of 200 mg/injection measured as difference between estimated tumor burdens before first treatment; format: functional, Mus musculus; how it was run: as §3
L1210 [13] = assay: Antitumor activity against L1210 lymphoid leukemia in CD2F1 mice at 100 mg/injection and measured as mean survival time of treated mice in days/mean survival time of control mice x 100 before first treatment was reported; format: functional, Mus musculus; how it was run: as §1
L1210 [14] = assay: Antitumor activity against L1210 lymphoid leukemia in CD2F1 mice at 25 mg/injection and measured as mean survival time of treated mice in days/mean survival time of control mice x 100 before second treatment was reported; format: functional, Mus musculus; how it was run: as §1
L1210 [15] = assay: Antitumor activity against L1210 lymphoid leukemia in CD2F1 mice at 300 mg/injection and measured as mean survival time of treated mice in days/mean survival time of control mice x 100 before first treatment was reported; format: functional, Mus musculus; how it was run: as §1
L1210 [16] = assay: Antitumor activity against L1210 lymphoid leukemia in CD2F1 mice at a dose of 300 mg/injection measured as difference between estimated tumor burdens before first treatment; format: functional, Mus musculus; how it was run: as §3
L1210 [17] = assay: Antitumor activity against L1210 lymphoid leukemia in CD2F1 mice at 200 mg/injection and measured as mean survival time of treated mice in days/mean survival time of control mice x 100 before second treatment was reported; format: functional, Mus musculus; how it was run: as §1
L1210 [18] = assay: Antitumor activity against L1210 lymphoid leukemia in CD2F1 mice at 100 mg/injection and measured as mean weight change (days 5 minus 1) of treated mice minus mean weight change of control mice before second treatment was reported; format: functional, Mus musculus; how it was run: as §2
L1210 [19] = assay: Antitumor activity against L1210 lymphoid leukemia in CD2F1 mice at 50 mg/injection and measured as mean weight change (days 5 minus 1) of treated mice minus mean weight change of control mice before first treatment was reported; format: functional, Mus musculus; how it was run: as §2
L1210 [20] = assay: Antitumor activity against L1210 lymphoid leukemia in CD2F1 mice at […] and measured as mean survival time of treated mice in days/mean survival time of control mice x 100 before second treatment was reported; format: functional, Mus musculus
L1210 [21] = assay: Antitumor activity against L1210 lymphoid leukemia in CD2F1 mice at 100 mg/injection and measured as mean survival time of treated mice in days/mean survival time of control mice x 100 before second treatment was reported; format: functional, Mus musculus; how it was run: as §1
L1210 [22] = assay: Antitumor activity against L1210 lymphoid leukemia in CD2F1 mice at 200 mg/injection and measured as mean weight change (days 5 minus 1) of treated mice minus mean weight change of control mice before first treatment was reported; format: functional, Mus musculus; how it was run: as §2
L1210 [23] = assay: Antitumor activity against L1210 lymphoid leukemia in CD2F1 mice at 50 mg/injection and measured as mean survival time of treated mice in days/mean survival time of control mice x 100 before second treatment was reported; format: functional, Mus musculus; how it was run: as §1
L1210 [24] = assay: Antitumor activity against L1210 lymphoid leukemia in CD2F1 mice at 300 mg/injection and mean weight change (days 5 minus 1) of treated mice minus mean weight change of control mice before first treatment was reported; format: functional, Mus musculus; how it was run: as §2
L1210 [25] = assay: Antitumor activity against L1210 lymphoid leukemia in CD2F1 mice at […] and measured as mean weight change (days 5 minus 1) of treated mice minus mean weight change of control mice before second treatment was reported; format: functional, Mus musculus
L1210 [26] = assay: Antitumor activity against L1210 lymphoid leukemia in CD2F1 mice at a dose of 50 mg/injection measured as difference between estimated tumor burdens before first treatment; format: functional, Mus musculus; how it was run: as §3
L1210 [27] = assay: Ability to inhibit growth of L1210 lymphocyte leukemia cell in culture; format: functional, cell-based; conditions: Mus musculus
L1210 [28] = assay: Antitumor activity against L1210 lymphoid leukemia in CD2F1 mice at 25 mg/injection and measured as mean survival time of treated mice in days/mean survival time of control mice x 100 before first treatment was reported; format: functional, Mus musculus; how it was run: as §1
L1210 [29] = assay: Antitumor activity against L1210 lymphoid leukemia in CD2F1 mice at a dose of 25 mg/injection measured as difference between estimated tumor burdens before second treatment; format: functional, Mus musculus; how it was run: as §3
L1210 [30] = assay: Antitumor activity against L1210 lymphoid leukemia in CD2F1 mice at 100 mg/injection and measured as mean weight change (days 5 minus 1) of treated mice minus mean weight change of control mice before first treatment was reported; format: functional, Mus musculus; how it was run: as §2
L1210 [31] = assay: Antitumor activity against L1210 lymphoid leukemia in CD2F1 mice at 25 mg/injection and measured as mean weight change (days 5 minus 1) of treated mice minus mean weight change of control mice before first treatment was reported; format: functional, Mus musculus; how it was run: as §2
L1210 [32] = assay: Antitumor activity against L1210 lymphoid leukemia in CD2F1 mice at 50 mg/injection and measured as mean survival time of treated mice in days/mean survival time of control mice x 100 before first treatment was reported; format: functional, Mus musculus; how it was run: as §1
L1210 [33] = assay: Antitumor activity against L1210 lymphoid leukemia in CD2F1 mice at a dose of 100 mg/injection measured as difference between estimated tumor burdens before first treatment; format: functional, Mus musculus; how it was run: as §3
L1210 [34] = assay: Antitumor activity against L1210 lymphoid leukemia in CD2F1 mice at a dose of 25 mg/injection measured as difference between estimated tumor burdens before first treatment; format: functional, Mus musculus; how it was run: as §3

In the case of Nc1nc(=O)n([C@H]2C[C@H](O)[C@@H](CO)O2)cc1F, the ILS (L1210 [1]) is reported as over 161%.
With Nc1ccnc(O)c1F the T/C (P388) was under 125%.
Nc1cc(O)nc(F)c1 gave a T/C (P388) of under 125%.
Compound Nc1cc(O)ncc1F has a T/C (P388) of under 125%.
With Nc1c(F)c(O)nc(F)c1F the T/C (P388) was under 125% and the IC50 (L1210 [2]) was 47.1 µM.
With NNc1nc(F)c(F)c(N)c1F the T/C (P388) was under 125% and the IC50 (L1210 [2]) was 47.1 µM.
Compound Nc1c(F)cnc(F)c1F has a T/C (P388) of under 125% and an IC50 (L1210 [2]) of 47.1 µM.
Work on Nc1ccn([C@@H]2O[C@H](CO)[C@@H](O)[C@H]2O)c(=O)c1 yielded an IC50 (L1210 [3]) of 17.8 µM.
For CC(=O)Nc1ccn([C@@H]2O[C@H](COC(C)=O)[C@@H](OC(C)=O)[C@H]2OC(C)=O)c(=O)c1F, the IC50 (L1210 [3]) was 12.5 µM.
In the case of Nc1ccn([C@H]2C[C@H](O)[C@@H](CO)O2)c(=O)c1F, the T/C (L1210 [4]) is reported as under 125%.
Compound Nc1c(F)cn([C@H]2C[C@H](O)[C@@H](CO)O2)c(=O)c1F has a T/C (L1210 [4]) of under 125%.
C[C@@]1(n2cc(F)c(N)c(F)c2=O)C[C@H](O)[C@@H](CO)O1 gave a T/C (L1210 [4]) of under 125%.
For Nc1c(F)cnc(O)c1F, the T/C (P388) was under 125% and the IC50 (L1210 [2]) was 47.1 µM.
Work on Nc1c(F)cn(C2O[C@H](CO)[C@@H](O)[C@H]2O)c(=O)c1F (some centres not stated) yielded a T/C (L1210 [4]) of under 125%.
Nc1ccn(C2O[C@H](CO)[C@@H](O)[C@H]2O)c(=O)c1F (some centres not stated) was tested, and the BWD (L1210 [5]) was -3.4, the Net log kill (L1210 [6]) was 5.54 and the Net log kill (L1210 [7]) was 3.01. For the same compound, the BWD (L1210 [8]) was -1.1, the BWD (L1210 [9]) was -1 and the T/C (L1210 [10]) was 208%. For the same compound, the Net log kill (L1210 [11]) was -0.97, the Net log kill (L1210 [12]) was 3.91 and the T/C (L1210 [13]) was 193%. It also gave a T/C (L1210 [14]) of 157%, a T/C (L1210 [15]) of 230% and a Net log kill (L1210 [16]) of 5.37. The T/C (L1210 [17]) was 208%, the BWD (L1210 [18]) was -1.3 and the BWD (L1210 [19]) was -1.7. It also gave a T/C (L1210 [20]) of 136%, a T/C (L1210 [21]) of 216% and a BWD (L1210 [22]) of -4.8. The T/C (L1210 [23]) was 185%, the BWD (L1210 [24]) was -4.7 and the BWD (L1210 [25]) was -0.5. The Net log kill (L1210 [26]) was 2.2, the IC50 (L1210 [27]) was 10.7 µM and the T/C (L1210 [28]) was 169%. The Net log kill (L1210 [29]) was 0.78, the BWD (L1210 [30]) was -3 and the BWD (L1210 [31]) was -1. For the same compound, the T/C (L1210 [32]) was 182%, the Net log kill (L1210 [33]) was 2.93 and the Net log kill (L1210 [34]) was 1.3.
With Nc1ncn([C@@H]2O[C@H](CO)[C@@H](O)[C@H]2O)c(=O)n1 [AZACITIDINE] the IC50 (L1210 [3]) was 0.409 µM.
Compound Nc1ccn([C@@H]2O[C@H](CO)[C@@H](O)[C@@H]2O)c(=O)n1 [CYTARABINE] has an ILS (L1210 [1]) of over 161%.
Compound Nc1ncn([C@H]2C[C@H](O)[C@@H](CO)O2)c(=O)n1 [DECITABINE] has an IC50 (L1210 [3]) of 0.393 µM.
Nc1ccn([C@H]2C[C@H](O)[C@@H](CO)O2)c(=O)n1 [DOXECITINE] showed an ILS (L1210 [1]) of over 161%.
